Measurements taken from ChEMBL document CHEMBL3580589, “Discovery of Quinazoline-Based Fluorescent Probes to α1-Adrenergic Receptors” (ACS Med Chem Lett, 2015).
The source made the active and inactive calls. No cut-off for these calls is given here.

Key:
[1] = molecular target: T1, Alpha-1D adrenergic receptor (Homo sapiens, UniProt P25100); test: Displacement of [3H]-Prazosin from human alpha-1D adrenergic receptor transfected in CHO cell membranes after 2 hrs by microplate scintillation counting analysis
T1 sequence (P25100 whole entry): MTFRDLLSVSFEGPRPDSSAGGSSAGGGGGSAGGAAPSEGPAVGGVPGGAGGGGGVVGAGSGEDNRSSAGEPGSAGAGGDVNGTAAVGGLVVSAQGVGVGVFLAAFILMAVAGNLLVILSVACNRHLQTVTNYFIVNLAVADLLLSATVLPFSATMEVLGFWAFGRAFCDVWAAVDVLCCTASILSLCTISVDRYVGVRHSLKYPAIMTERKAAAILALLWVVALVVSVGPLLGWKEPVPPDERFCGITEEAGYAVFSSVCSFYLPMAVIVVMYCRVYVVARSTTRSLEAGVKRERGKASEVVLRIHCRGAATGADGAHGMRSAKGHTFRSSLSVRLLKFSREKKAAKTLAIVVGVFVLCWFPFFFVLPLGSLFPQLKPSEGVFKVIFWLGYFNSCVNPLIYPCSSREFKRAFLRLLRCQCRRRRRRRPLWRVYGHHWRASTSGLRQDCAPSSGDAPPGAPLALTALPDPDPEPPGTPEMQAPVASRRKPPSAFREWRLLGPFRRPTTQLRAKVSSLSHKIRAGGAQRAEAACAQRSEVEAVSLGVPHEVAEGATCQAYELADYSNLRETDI
Method in brief: (§1)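 Radioligand competition binding used [3H]prazosin on membranes from CHO cells transfected with human cloned α1A-, α1B- or α1D-adrenoceptors.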

[2] = Cytotoxicity against HEK293A cells transfected with alpha-1A adrenergic receptor assessed as cell viability by sulforhodamine B assay; assay type: cell-based; details: Homo sapiens, HEK293-A
Method in brief: (§2)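 Standard sulforhodamine B colorimetric assay in HEK293A cells stably transfected with α1A-AR or α1D-AR.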

[3] = Cytotoxicity against HEK293A cells transfected with alpha-1D adrenergic receptor assessed as cell viability by sulforhodamine B assay; assay type: cell-based; details: Homo sapiens, HEK293-A; method in brief: as §2
[4] = molecular target: T2, Alpha-1A adrenergic receptor (Homo sapiens) (UniProt P35348); test: Binding affinity to alpha-1A adrenergic receptor (unknown origin) transfected in HEK293A cells at 50 nM after 5 mins by DiD dye-based confocal microscopic analysis; assay type: cell-based; details: HEK293-A
T2 sequence (whole entry): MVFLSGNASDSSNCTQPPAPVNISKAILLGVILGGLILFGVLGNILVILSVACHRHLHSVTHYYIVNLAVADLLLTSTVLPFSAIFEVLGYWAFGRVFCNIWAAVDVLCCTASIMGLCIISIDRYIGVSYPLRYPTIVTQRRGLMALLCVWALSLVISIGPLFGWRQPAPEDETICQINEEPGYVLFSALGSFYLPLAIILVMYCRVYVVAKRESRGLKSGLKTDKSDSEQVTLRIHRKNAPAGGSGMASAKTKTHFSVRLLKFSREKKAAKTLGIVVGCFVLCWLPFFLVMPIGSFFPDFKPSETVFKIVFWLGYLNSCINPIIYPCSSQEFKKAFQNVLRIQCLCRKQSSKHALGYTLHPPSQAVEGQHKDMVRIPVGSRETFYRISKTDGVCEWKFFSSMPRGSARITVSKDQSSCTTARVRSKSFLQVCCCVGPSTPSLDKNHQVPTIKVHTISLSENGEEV
Method in brief: (§3)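 α1A-AR- or α1D-AR-transfected HEK293A cells, or untransfected HEK293A cells as the receptor-free control, were incubated with the probe plus DiD (red, colocalization) for 5 min at 37 °C. Probe signal was compared with the DiD-stained surface for subcellular localization by fluorescence microscopy.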

[5] = molecular target: T3, Alpha-1D adrenergic receptor (Homo sapiens) (UniProt P25100); test: Binding affinity to alpha-1D adrenergic receptor (unknown origin) transfected in HEK293A cells at 50 nM after 5 mins by DiD dye-based confocal microscopic analysis; assay type: cell-based; details: HEK293-A; method in brief: as §3
T3 sequence (whole entry): T1 sequence (P25100 whole entry)

[6] = molecular target: T2, Alpha-1A adrenergic receptor (Homo sapiens); test: Binding affinity to alpha-1A adrenergic receptor (unknown origin) transfected in HEK293A cells at 50 nM after 5 mins by DiD dye-based confocal microscopic analysis in presence of alpha1 adrenergic receptor antagonist tamsulosin; assay type: cell-based; details: HEK293-A
Method in brief: (§4)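 Transfected HEK293A cells expressing α1A-AR or α1D-AR were incubated with the probe, DiD and tamsulosin as competing α1-AR antagonist for 5 min at 37 °C. Fluorescence labelling was imaged by confocal microscopy.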

[7] = molecular target: T3, Alpha-1D adrenergic receptor (Homo sapiens); test: Binding affinity to alpha-1D adrenergic receptor (unknown origin) transfected in HEK293A cells at 50 nM after 5 mins by DiD dye-based confocal microscopic analysis in presence of alpha1 adrenergic receptor antagonist tamsulosin; assay type: cell-based; details: HEK293-A; method in brief: as §4
[8] = Drug uptake in HEK293A cells at 50 nM after 5 mins by DiD dye-based confocal microscopic analysis; assay type: ADME, cell-based; details: human, hek293-a, 0.05 µM; method in brief: as §3
[9] = molecular target: T4, Alpha-1A adrenergic receptor (Homo sapiens, UniProt P35348); test: Displacement of [3H]-Prazosin from human alpha-1A adrenergic receptor transfected in CHO cell membranes after 2 hrs by microplate scintillation counting analysis; method in brief: as §1
T4 sequence (P35348 whole entry): T2 sequence (whole entry)

[10] = molecular target: T5, Alpha-1B adrenergic receptor (Homo sapiens, UniProt P35368); test: Displacement of [3H]-Prazosin from human alpha-1B adrenergic receptor transfected in CHO cell membranes after 2 hrs by microplate scintillation counting analysis; method in brief: as §1
T5 sequence (P35368 whole entry): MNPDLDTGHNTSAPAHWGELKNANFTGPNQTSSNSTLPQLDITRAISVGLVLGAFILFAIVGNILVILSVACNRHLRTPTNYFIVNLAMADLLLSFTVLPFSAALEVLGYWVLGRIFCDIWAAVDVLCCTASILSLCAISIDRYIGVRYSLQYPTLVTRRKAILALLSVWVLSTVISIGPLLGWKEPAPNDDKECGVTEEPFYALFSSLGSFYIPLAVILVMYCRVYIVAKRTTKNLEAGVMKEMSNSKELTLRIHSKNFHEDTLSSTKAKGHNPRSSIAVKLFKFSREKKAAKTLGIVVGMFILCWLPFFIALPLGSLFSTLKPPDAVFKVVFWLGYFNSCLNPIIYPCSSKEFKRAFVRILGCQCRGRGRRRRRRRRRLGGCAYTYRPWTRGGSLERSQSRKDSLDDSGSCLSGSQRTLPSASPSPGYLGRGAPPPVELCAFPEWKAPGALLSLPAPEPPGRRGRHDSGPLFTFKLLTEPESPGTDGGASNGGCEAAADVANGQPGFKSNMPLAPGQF

[11] = molecular target: T6, Adrenergic receptor alpha-1 (Homo sapiens) (UniProt P35348+P25100+P35368); test: Binding affinity to alpha-1 adrenergic receptor in human PC3 cells at 1 uM measured 30 mins post wash out by fluorescence assay; assay type: cell-based; details: PC-3
Method in brief: (§5)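 PC-3 or HepG2 cells were incubated with the probe at 1 μM for 30 min at 37 °C, then washed immediately. Labelling was imaged by fluorescence microscopy, with background adjusted.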

HepG2 = test: Drug uptake in human HepG2 cells expressing low level of alpha-1 adrenergic receptor at 1 uM measured 30 mins post wash out by fluorescence assay; assay type: ADME, cell-based; details: hepg2, 0.5 h; method in brief: as §5
[12] = molecular target: T6, Adrenergic receptor alpha-1 (Homo sapiens); test: Binding affinity to alpha-1 adrenergic receptor in human PC3 cells at 1 uM measured 30 mins post wash out by fluorescence assay in presence of doxazosin; assay type: cell-based; details: PC-3
Method in brief: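 PC-3 cells were co-incubated with the probe at 1 μM and doxazosin at 10 μM for 30 min at 37 °C, then washed immediately. Displacement of labelling was imaged by fluorescence microscopy.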

[13] = molecular target: T2, Alpha-1A adrenergic receptor (Homo sapiens); test: Binding affinity to alpha-1A adrenergic receptor (unknown origin) transfected in HEK293A cells at 15 nM measured 5 mins post wash out by DiD dye-based confocal microscopic analysis; assay type: cell-based; details: HEK293-A
Method in brief: (§6)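 HEK293A cells stably transfected with α1A-AR or α1D-AR, or untransfected HEK293A cells, were incubated with the probe at 15 nM plus the membrane dye DiD for 5 min at 37 °C. Cells were washed immediately and imaged by confocal fluorescence microscopy at identical exposure times.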

[14] = molecular target: T3, Alpha-1D adrenergic receptor (Homo sapiens); test: Binding affinity to alpha-1D adrenergic receptor (unknown origin) transfected in HEK293A cells at 15 nM measured 5 mins post wash out by DiD dye-based confocal microscopic analysis; assay type: cell-based; details: HEK293-A; method in brief: as §6
[15] = molecular target: T2, Alpha-1A adrenergic receptor (Homo sapiens); test: Binding affinity to alpha-1A adrenergic receptor (unknown origin) transfected in HEK293A cells at 15 nM measured 5 mins post wash out by DiD dye-based confocal microscopic analysis in presence of alpha1 adrenergic receptor antagonist tamsulosin; assay type: cell-based; details: HEK293-A
Method in brief: (§7)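 α1A-AR- or α1D-AR-transfected HEK293A cells were incubated with the probe at 15 nM, DiD and tamsulosin at 300 nM as competitor for 5 min at 37 °C. Cells were washed immediately and imaged by confocal microscopy at identical exposure.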

[16] = molecular target: T3, Alpha-1D adrenergic receptor (Homo sapiens); test: Binding affinity to alpha-1D adrenergic receptor (unknown origin) transfected in HEK293A cells at 15 nM measured 5 mins post wash out by DiD dye-based confocal microscopic analysis in presence of alpha1 adrenergic receptor antagonist tamsulosin; assay type: cell-based; details: HEK293-A; method in brief: as §7
[17] = Drug uptake in HEK293A cells at 15 nM measured 5 mins post wash out by DiD dye-based confocal microscopic analysis; assay type: ADME, cell-based; details: human, hek293-a, 0.015 µM; method in brief: as §6
[18] = Drug uptake in plasma membrane of HEK293A cells transfected with alpha-1A adrenergic receptor at 50 nM measured 5 mins post wash out by DiD dye-based confocal microscopic analysis; assay type: ADME; details: human, hek293-a, 0.05 µM; method in brief: as §3
[19] = Drug uptake in cytoplasm of HEK293A cells transfected with alpha-1D adrenergic receptor at 50 nM measured 5 mins post wash out by DiD dye-based confocal microscopic analysis; assay type: ADME, cell-based; details: human, hek293-a, 0.05 µM; method in brief: as §3
[20] = Drug uptake in plasma membrane of HEK293A cells transfected with alpha-1D adrenergic receptor at 50 nM measured 5 mins post wash out by DiD dye-based confocal microscopic analysis; assay type: ADME, cell membranes; details: human, hek293-a, 0.05 µM; method in brief: as §3

IC50 [1]	IC50 [9]	Ki [9]	IC50 [10]	Activity [13]	Activity [14]	Activity [15]	Activity [16]	Drug uptake [17]	Structure (SMILES)	IC50 [2]	IC50 [3]	also measured
34 nM	8.8 nM	4.7 nM	16.3 nM	–	–	–	–	–	COc1cc2nc(N3CCN(C(=S)Nc4ccc(-c5c6ccc(=O)cc-6oc6cc(O)ccc56)c(C(=O)O)c4)CC3)nc(N)c2cc1OC	> 100000 nM	> 100000 nM	Ki [1]: 20.7 nM; Activity [4]: Active; Activity [5]: Active; Activity [6]: inactive; Activity [7]: inactive; Drug uptake [8]: Active; Ki [10]: 7.3 nM; Activity [11]: Active; Drug uptake (HepG2): Active; Activity [12]: inactive
< 5 nM	3.9 nM	2.1 nM	< 5 nM	Active	Active	inactive	inactive	Active	COc1cc2nc(N3CCN(C(=O)c4cc5ccc(O)cc5oc4=O)CC3)nc(N)c2cc1OC	> 100000 nM	> 100000 nM	Drug uptake [18]: Active; Drug uptake [19]: Active; Drug uptake [20]: Active
< 5 nM	2.5 nM	1.3 nM	< 5 nM	Active	Active	inactive	inactive	Active	COc1cc2nc(N3CCN(C(=O)c4cn(-c5cc6ccc(O)cc6oc5=O)nn4)CC3)nc(N)c2cc1OC	> 100000 nM	85000 nM	–
